From ChEMBL document CHEMBL3352526, “4-Quinolone-3-carboxylic acids as cell-permeable inhibitors of protein tyrosine phosphatase 1B” (Bioorg Med Chem, 2014)
Each block holds one compound with its values, some of them ahead of it. Activity calls are given as the source filed them. The rule behind the calls is not given here.

Legend:
[1] = molecular target: T1, Tyrosine-protein phosphatase non-receptor type 1 (Homo sapiens, UniProt P18031); assay: Inhibition of PTP1B (unknown origin) using pNPP as substrate by colorimetric assay
T1 sequence (P18031 whole entry): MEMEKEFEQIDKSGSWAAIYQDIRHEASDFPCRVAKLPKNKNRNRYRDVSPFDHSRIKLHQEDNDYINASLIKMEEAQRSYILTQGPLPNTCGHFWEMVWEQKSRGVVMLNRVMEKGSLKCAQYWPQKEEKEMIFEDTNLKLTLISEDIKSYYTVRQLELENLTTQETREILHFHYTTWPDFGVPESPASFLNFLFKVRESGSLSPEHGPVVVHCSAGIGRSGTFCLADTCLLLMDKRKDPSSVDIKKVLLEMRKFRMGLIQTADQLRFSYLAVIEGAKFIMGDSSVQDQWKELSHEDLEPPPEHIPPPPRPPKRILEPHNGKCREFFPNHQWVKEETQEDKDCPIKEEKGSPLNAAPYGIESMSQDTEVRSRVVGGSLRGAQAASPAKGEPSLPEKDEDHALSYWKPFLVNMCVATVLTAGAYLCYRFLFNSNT
Method in brief: (§1)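 GST-PTP1B or GST-TCPTP at 30 nmol/L, 2 mmol/L pNPP, 50 mmol/L MOPS pH 6.5, 2% DMSO, compounds serially diluted from DMSO. Hydrolysis followed continuously at 405 nm for 3 min at 30 °C. IC50 from nonlinear fit of % inhibition vs concentration with Hill coefficient; means ± SD of three replications.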

[2] = molecular target: T2, Tyrosine-protein phosphatase non-receptor type 1 (Homo sapiens) (UniProt P18031); assay: Inhibition of PTP1B (unknown origin) using pNPP as substrate at 20 ug/ml by colorimetric assay
T2 sequence (whole entry): T1 sequence (P18031 whole entry)

[3] = molecular target: T3, Tyrosine-protein phosphatase non-receptor type 6 (Homo sapiens, UniProt P29350); assay: Inhibition of SHP1 (unknown origin) using 3-o-methylfluorescein phosphatase substrate by colorimetric assay
Method in brief: (§2)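 SHP1, SHP2 or LAR recombinant enzyme at 20 nmol/L with 10 µmol/L OMFP in 50 mmol/L MOPS pH 6.5, 2 mmol/L DTT, 1 mmol/L EDTA, 2% DMSO, 30 °C. Fluorescent product read at ex 485/em 530 nm; initial rate from the early linear part of the kinetic curve.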

[4] = molecular target: T4, Tyrosine-protein phosphatase non-receptor type 2 (Homo sapiens, UniProt P17706); assay: Inhibition of TCPTP (unknown origin) using pNPP as substrate by colorimetric assay; method in brief: as §1
T4 sequence (P17706 whole entry): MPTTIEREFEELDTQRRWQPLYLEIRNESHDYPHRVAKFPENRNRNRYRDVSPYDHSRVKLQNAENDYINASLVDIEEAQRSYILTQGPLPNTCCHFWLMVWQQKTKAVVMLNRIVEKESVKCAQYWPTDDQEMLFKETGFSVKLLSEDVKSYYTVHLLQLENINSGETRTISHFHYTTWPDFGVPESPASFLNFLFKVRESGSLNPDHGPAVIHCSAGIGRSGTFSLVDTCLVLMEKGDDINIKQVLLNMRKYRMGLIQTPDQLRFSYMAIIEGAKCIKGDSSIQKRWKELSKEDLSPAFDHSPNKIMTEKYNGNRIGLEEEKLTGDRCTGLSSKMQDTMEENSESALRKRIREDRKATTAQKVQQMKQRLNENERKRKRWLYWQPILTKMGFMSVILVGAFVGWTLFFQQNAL

[5] = species: Homo sapiens; assay: Selectivity ratio of IC50 for TCPTP (unknown origin) to IC50 for PTP1B (unknown origin)
[6] = species: Homo sapiens; assay: Selectivity ratio of IC50 for LAR (unknown origin) to IC50 for PTP1B (unknown origin)
[7] = molecular target: T5, Tyrosine-protein phosphatase non-receptor type 11 (Homo sapiens) (UniProt Q06124); assay: Inhibition of SHP2 (unknown origin) using 3-o-methylfluorescein phosphatase substrate at 20 ug/ml by colorimetric assay
T5 sequence (whole entry): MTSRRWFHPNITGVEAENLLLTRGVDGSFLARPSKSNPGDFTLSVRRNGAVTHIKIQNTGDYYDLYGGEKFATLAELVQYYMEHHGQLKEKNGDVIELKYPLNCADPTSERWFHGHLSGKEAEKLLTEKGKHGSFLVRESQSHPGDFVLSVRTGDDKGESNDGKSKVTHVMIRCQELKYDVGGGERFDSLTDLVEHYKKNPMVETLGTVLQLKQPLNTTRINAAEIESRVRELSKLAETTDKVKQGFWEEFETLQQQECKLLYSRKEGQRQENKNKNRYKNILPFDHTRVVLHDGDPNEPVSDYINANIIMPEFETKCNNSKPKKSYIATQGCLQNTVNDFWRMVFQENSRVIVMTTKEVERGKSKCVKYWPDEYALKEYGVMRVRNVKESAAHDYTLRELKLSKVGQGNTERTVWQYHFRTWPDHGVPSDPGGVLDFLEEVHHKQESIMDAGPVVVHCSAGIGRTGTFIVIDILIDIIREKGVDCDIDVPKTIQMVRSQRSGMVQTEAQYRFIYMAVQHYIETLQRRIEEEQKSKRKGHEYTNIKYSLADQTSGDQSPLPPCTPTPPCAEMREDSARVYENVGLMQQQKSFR

[8] = species: Homo sapiens; assay: Selectivity ratio of IC50 for SHP2 (unknown origin) to IC50 for PTP1B (unknown origin)
[9] = molecular target: T1, Tyrosine-protein phosphatase non-receptor type 1; assay: Competitive inhibition of PTP1B (unknown origin) using pNPP as substrate by Lineweaver-Burk plot
Method in brief: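 Kinetics in 100 µL of 50 mmol/L MOPS pH 6.5 with 30 nmol/L PTP1B, pNPP in 2-fold dilutions from 80 mmol/L, at several inhibitor concentrations. Ki taken from a linear replot of apparent Km/Vmax (slope of double-reciprocal plot) against [I].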

[10] = molecular target: T6, Receptor-type tyrosine-protein phosphatase F (Homo sapiens, UniProt P10586); assay: Inhibition of LAR (unknown origin) using 3-o-methylfluorescein phosphatase substrate at 20 ug/ml by colorimetric assay
[11] = molecular target: T6, Receptor-type tyrosine-protein phosphatase F; assay: Inhibition of LAR (unknown origin) using 3-o-methylfluorescein phosphatase substrate by colorimetric assay; method in brief: as §2
[12] = molecular target: T7, Tyrosine-protein phosphatase non-receptor type 11 (Homo sapiens, UniProt Q06124); assay: Inhibition of SHP2 (unknown origin) using 3-o-methylfluorescein phosphatase substrate by colorimetric assay; method in brief: as §2
T7 sequence (Q06124 whole entry): T5 sequence (whole entry)

[13] = molecular target: T2, Tyrosine-protein phosphatase non-receptor type 1 (Homo sapiens); assay: Inhibition of PTP1B (unknown origin) expressed in CHO cells co-expressing human IRbeta assessed as increase in insulin-stimulated IRbeta phosphorylation at 3 to 30 uM after 1 hr by Western blotting analysis; format: cell-based
Method in brief: (§3)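 CHO/hIR cells grown in F12 with 10% FBS, penicillin/streptomycin, 37 °C, 5% CO2. After 2 h serum starvation, compound for 1 h, then 10 nM insulin for 10 min. Lysates in SDS loading buffer run on 8% SDS-PAGE, blotted with anti-pTyr (PY20); β-actin as loading control.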

[14] = molecular target: T2, Tyrosine-protein phosphatase non-receptor type 1 (Homo sapiens); assay: Inhibition of PTP1B (unknown origin) expressed in CHO cells co-expressing human IRbeta assessed as increase in insulin-stimulated IRbeta phosphorylation at 90 uM after 1 hr by Western blotting analysis; format: cell-based; method in brief: as §3
[15] = molecular target: T3, Tyrosine-protein phosphatase non-receptor type 6; assay: Inhibition of SHP1 (unknown origin) using 3-o-methylfluorescein phosphatase substrate at 20 ug/ml by colorimetric assay
[16] = molecular target: T8, Tyrosine-protein phosphatase non-receptor type 2 (Homo sapiens) (UniProt P17706); assay: Inhibition of TCPTP (unknown origin) using pNPP as substrate at 20 ug/ml by colorimetric assay
T8 sequence (whole entry): T4 sequence (P17706 whole entry)

T6 sequence (P10586 whole entry): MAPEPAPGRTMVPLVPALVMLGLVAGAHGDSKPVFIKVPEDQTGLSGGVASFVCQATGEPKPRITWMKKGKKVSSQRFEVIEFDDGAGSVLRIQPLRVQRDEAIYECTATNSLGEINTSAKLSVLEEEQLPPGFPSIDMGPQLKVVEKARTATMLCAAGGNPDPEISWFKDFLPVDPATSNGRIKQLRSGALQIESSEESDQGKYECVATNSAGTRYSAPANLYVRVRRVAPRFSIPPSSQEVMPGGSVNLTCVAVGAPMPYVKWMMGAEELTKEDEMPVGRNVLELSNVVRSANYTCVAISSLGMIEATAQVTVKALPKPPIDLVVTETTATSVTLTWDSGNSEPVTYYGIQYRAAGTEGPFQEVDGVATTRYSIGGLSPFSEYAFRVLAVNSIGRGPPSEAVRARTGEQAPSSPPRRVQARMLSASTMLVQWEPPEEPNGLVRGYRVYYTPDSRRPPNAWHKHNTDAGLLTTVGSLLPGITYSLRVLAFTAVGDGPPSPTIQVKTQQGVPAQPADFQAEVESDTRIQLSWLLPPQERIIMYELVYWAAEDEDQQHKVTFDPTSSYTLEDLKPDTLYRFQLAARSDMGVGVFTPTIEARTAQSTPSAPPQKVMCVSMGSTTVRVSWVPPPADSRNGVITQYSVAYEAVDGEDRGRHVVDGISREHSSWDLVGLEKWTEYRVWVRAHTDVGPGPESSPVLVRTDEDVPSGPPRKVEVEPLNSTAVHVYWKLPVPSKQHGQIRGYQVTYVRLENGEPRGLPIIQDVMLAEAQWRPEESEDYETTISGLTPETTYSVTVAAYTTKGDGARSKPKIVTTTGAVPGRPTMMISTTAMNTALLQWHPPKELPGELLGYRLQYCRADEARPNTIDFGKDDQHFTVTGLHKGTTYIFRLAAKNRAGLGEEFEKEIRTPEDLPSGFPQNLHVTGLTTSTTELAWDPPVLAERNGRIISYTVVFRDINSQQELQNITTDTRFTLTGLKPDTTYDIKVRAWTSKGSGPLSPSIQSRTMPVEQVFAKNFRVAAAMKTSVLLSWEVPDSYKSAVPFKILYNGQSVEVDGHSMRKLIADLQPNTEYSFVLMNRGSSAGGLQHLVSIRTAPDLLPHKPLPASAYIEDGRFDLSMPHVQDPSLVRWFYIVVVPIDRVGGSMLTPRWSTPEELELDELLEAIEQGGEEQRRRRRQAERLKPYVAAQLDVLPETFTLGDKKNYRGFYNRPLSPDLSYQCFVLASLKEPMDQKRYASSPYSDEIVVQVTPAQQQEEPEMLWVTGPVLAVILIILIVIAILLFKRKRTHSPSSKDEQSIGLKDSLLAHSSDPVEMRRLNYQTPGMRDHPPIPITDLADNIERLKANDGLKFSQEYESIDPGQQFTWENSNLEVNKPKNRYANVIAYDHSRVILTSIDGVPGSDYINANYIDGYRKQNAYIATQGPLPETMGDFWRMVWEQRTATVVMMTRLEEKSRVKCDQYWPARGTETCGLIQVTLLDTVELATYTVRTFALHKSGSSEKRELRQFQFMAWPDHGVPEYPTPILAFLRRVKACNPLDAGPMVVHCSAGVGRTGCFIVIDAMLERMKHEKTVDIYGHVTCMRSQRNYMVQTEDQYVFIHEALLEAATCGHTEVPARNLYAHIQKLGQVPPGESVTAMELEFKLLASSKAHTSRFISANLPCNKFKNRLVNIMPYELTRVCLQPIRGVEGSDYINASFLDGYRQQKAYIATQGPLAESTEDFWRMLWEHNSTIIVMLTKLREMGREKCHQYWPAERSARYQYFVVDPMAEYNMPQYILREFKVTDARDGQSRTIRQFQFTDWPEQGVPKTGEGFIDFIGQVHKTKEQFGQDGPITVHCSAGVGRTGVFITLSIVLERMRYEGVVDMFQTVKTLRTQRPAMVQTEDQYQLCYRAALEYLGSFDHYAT
T3 sequence (P29350 whole entry): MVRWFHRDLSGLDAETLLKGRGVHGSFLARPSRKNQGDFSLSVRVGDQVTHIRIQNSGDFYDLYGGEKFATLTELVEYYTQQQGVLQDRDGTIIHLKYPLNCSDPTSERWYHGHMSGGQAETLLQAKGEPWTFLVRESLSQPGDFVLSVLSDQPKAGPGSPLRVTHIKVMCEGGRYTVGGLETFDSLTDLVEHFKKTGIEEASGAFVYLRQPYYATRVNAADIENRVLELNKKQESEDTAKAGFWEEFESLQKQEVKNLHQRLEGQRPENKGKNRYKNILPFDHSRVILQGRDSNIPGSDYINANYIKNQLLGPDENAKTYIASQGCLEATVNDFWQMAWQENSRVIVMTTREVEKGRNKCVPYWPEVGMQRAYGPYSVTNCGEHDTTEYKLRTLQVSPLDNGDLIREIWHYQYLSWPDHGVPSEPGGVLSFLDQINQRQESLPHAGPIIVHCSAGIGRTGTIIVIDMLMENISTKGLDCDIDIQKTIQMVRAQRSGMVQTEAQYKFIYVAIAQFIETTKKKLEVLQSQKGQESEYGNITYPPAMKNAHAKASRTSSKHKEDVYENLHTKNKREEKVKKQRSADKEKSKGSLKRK

SMILES: COC(=O)c1c(O)cccc1OCCCNC(=O)c1cn(Cc2ccccc2)c2cc(F)ccc2c1=O
IC50 [1]: 18.6 µM

inhibition [2]: 0.7%
SMILES: O=C(O)c1cn(Cc2ccccc2)c2cc(F)ccc2c1=O

IC50 ([3]; read-out: IC50 (converted)): 12.4 µM | IC50 ([4]; read-out: IC50 (converted)): 11.5 µM | Ratio IC50 [5]: 2 | Ratio IC50 [6]: > 10 | inhibition [7]: < 50% | Ratio IC50 [8]: > 10 | Ki [9]: 1.33 µM | inhibition [10]: < 50% | IC50 [11]: Not Active | IC50 [12]: Not Active | Activity [13]: inactive | IC50 [1]: 5.66 µM | Activity [14]: Active
SMILES: CCOC(=O)/C(O)=C/C(=O)c1cccc(Cn2cc(C(=O)O)c(=O)c3cc(I)ccc32)c1

IC50 ([3]; read-out: IC50 (converted)): 9.82 µM | IC50 ([4]; read-out: IC50 (converted)): 9.44 µM | Ratio IC50 [5]: 2 | Ratio IC50 [6]: > 10 | inhibition [7]: < 50% | Ratio IC50 [8]: > 10 | inhibition [10]: < 50% | IC50 [11]: Not Active | IC50 [12]: Not Active | IC50 [1]: 4.62 µM
SMILES: O=C(O)/C(O)=C/C(=O)c1cccc(Cn2cc(C(=O)O)c(=O)c3cc(I)ccc32)c1

SMILES: O=C(NCc1ccccc1)c1cn(C2CC2)c2ccc(F)cc2c1=O
inhibition [2]: 0.2%

IC50 [1]: 73.9 µM
SMILES: COC(=O)c1c(OCCCN2CCN(c3ccc4c(c3)c(=O)c(C(=O)O)cn4C3CC3)CC2)cccc1OCc1ccccc1

SMILES: O=C(NCc1ccccc1)c1cn(Cc2ccccc2)c2ccc(I)cc2c1=O
IC50 [3]: Not Active | IC50 [4]: Not Active | inhibition [2]: 61.8% | inhibition [7]: < 50% | inhibition [15]: < 50% | inhibition [10]: < 50% | IC50 [11]: Not Active | IC50 [12]: Not Active | IC50 [1]: 28.1 µM | inhibition [16]: < 50%

inhibition [2]: 12.4%
SMILES: Nc1ccc2c(c1)c(=O)c(C(=O)O)cn2Cc1ccc(F)cc1

IC50 [1]: > 40.5 µM
SMILES: COC(=O)c1cc(Cn2cc(C(=O)O)c(=O)c3cc(I)ccc32)ccc1OC

IC50 [3]: Not Active | IC50 [4]: Not Active | inhibition [7]: < 50% | inhibition [15]: < 50% | inhibition [10]: < 50% | IC50 [11]: Not Active | IC50 [12]: Not Active | IC50 [1]: 16.9 µM | inhibition [16]: < 50%
SMILES: COC(=O)c1cc(Cn2cc(C(=O)O)c(=O)c3cc(I)ccc32)ccc1O

inhibition [2]: 0.8%
SMILES: O=C(O)c1cn(C2CC2)c2ccc(F)cc2c1=O

SMILES: O=C(NCc1ccccc1)c1cn(C2CC2)c2cc(F)ccc2c1=O
inhibition [2]: 7.4%

inhibition [2]: 3.5%
SMILES: O=C(O)c1cn(C2CC2)c2ccc(I)cc2c1=O

SMILES: O=C(NCc1ccc(F)cc1)c1cn(C2CC2)c2ccc(I)cc2c1=O
inhibition [2]: 3.3%

IC50 [3]: Not Active | IC50 [4]: Not Active | inhibition [2]: 71.1% | inhibition [7]: < 50% | inhibition [15]: < 50% | inhibition [10]: < 50% | IC50 [11]: Not Active | IC50 [12]: Not Active | IC50 [1]: 36.5 µM | inhibition [16]: < 50%
SMILES: O=C(O)c1cn(C2CC2)c2ccc(Cc3ccc(F)cc3)cc2c1=O

inhibition [2]: 80.5% | IC50 [1]: 25.6 µM
SMILES: O=C(OCc1ccccc1)c1cn(C2CC2)c2ccc(I)cc2c1=O

inhibition [2]: 15.1%
SMILES: O=C(O)c1cn(Cc2ccccc2)c2ccc(F)cc2c1=O

SMILES: O=C(NCc1ccccc1)c1cn(C2CC2)c2ccc(I)cc2c1=O
inhibition [2]: 6.1%

inhibition [2]: 36.2%
SMILES: O=C(O)c1cn(Cc2ccc(F)cc2)c2ccc([N+](=O)[O-])cc2c1=O

SMILES: COC(=O)c1cc(Cn2cc(C(=O)NCc3ccccc3)c(=O)c3cc(I)ccc32)ccc1OC
IC50 [1]: > 34.3 µM

IC50 [3]: Not Active | IC50 [4]: Not Active | inhibition [2]: 87.5% | inhibition [7]: < 50% | inhibition [15]: < 50% | inhibition [10]: < 50% | IC50 [11]: Not Active | IC50 [12]: Not Active | IC50 [1]: 23.5 µM | inhibition [16]: < 50%
SMILES: O=C(O)c1cn(C2CC2)c2ccc(Cc3ccccc3)cc2c1=O

inhibition [2]: 15.1%
SMILES: O=C(O)c1cn(Cc2ccccc2)c2ccc(Cc3ccccc3)cc2c1=O

inhibition [2]: 73% | IC50 [1]: 31.4 µM
SMILES: O=C(OCc1ccc(F)cc1)c1cn(C2CC2)c2ccc(Cc3ccc(F)cc3)cc2c1=O

inhibition [2]: 3.1%
SMILES: O=C(O)c1cn(Cc2ccccc2)c2ccc(I)cc2c1=O

inhibition [2]: 62.3% | IC50 [1]: 22.8 µM
SMILES: O=C(O)c1cn(C2CC2)c2ccc(N3CCN(Cc4ccccc4)CC3)cc2c1=O

IC50 [1]: 2.8 µM
SMILES: O=C(/C=C(\O)C(=O)N1CCN(C(=O)/C(O)=C\C(=O)c2cccc(N(Cc3ccccc3)Cc3ccccc3)c2)CC1)c1cccc(N(Cc2ccccc2)Cc2ccccc2)c1

SMILES: COC(=O)c1c(O)cccc1OCCCNC(=O)c1cn(Cc2ccc(F)cc2)c2ccc([N+](=O)[O-])cc2c1=O
IC50 [3]: Not Active | IC50 [4]: Not Active | inhibition [7]: < 50% | inhibition [15]: < 50% | inhibition [10]: < 50% | IC50 [11]: Not Active | IC50 [12]: Not Active | IC50 [1]: 11.8 µM | inhibition [16]: < 50%

SMILES: O=C(NCc1ccccc1)c1cn(Cc2ccccc2)c2ccc(F)cc2c1=O
inhibition [2]: 41.4%

inhibition [2]: 0.1%
SMILES: O=C(OCc1ccccc1)c1cn(Cc2ccccc2)c2ccc(Cc3ccccc3)cc2c1=O
